ABHD5-PLIN5 inh – ABHD5-PLIN5 protein interaction inhibition | 0.78% of 360,000 active | Q00G26+Q8WTS1 | Split G. princeps luciferase complementation, luminescence, 4 h | AID 602281 | inhibition, % at 4 µM;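 active means inhibition above the mean inhibition across every tested compound plus 3 SD, cut at about 22% in these data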;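 further: 0% = DMSO only wells and the 100% control is not disclosed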
NadD inh – inhibitors of Staphylococcus aureus NadD; 0.78% of 360,000 active; purified NadD enzyme, colorimetric absorbance read-out; inhibition, % at 20 µM; in the data active means inhibition above about 26%
XiGFP reactiv – reactivates the inactive X chromosome in mouse fibroblasts; XiGFP mouse fibroblasts, % GFP-positive cells imaging, 3 d; cells co-treated with 5-aza-dC sensitizer; scaled so ellipticine positive control = 100%; activation, % at 7.58 µM; 0.055% of 360,000 active;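 active means mean normalized replicate activation at least 10% and every replicate at or above 10%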;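 further: 0% = median of on-plate neutral control wells and 100% = ellipticine 6 µM median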
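Material: SV40-immortalized XiGFP fibroblast cells, line 68-5-11 | Buffer or medium: DMEM containing 5-aza-dC | Dosing: One concentration, pinned | Times: 3 d treatment, 15 min room-temperature fixation | Controls: Ellipticine 6 µM positive control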
Rin1-Abl PPI inh – blocks binding of human Rin1 to Abl; P00519+Q13671; TR-FRET Rin1/Abl binding, biochemical; inhibition, % at 7.35 µM; 0.4% of 360,000 active; in the data active means inhibition above about 5%, passing the limit was not always enough
Rpn11 inh – inhibitors of human proteasome Rpn11; O00487; human 26S proteasome, Ub4-pepOG fluorescence polarization; 20S core pre-blocked with epoxomicin; inhibition, % at 20 µM; 0.59% of 360,000 active; AID 588493;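 active means inhibition at 20 µM, scaled to each plate's controls, above about 33%, limit read from the data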
Rpn11 confirm – confirmation of human proteasome Rpn11 inhibitors; shares compounds with Rpn11 inh; purified human 26S proteasome, Ub4-pepOG fluorescence polarization; proteasome pretreated with epoxomicin; inhibition, % at 20 µM; 29% of 1,900 active; AID 602318
MMP-2 inh – blocks human MMP-2, flagging nonselective RPN11 hits; shares compounds with Rpn11 inh; recombinant MMP-2, FRET peptide cleavage fluorescence; inhibition, % at 20 µM; 4% of 1,900 active;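 further: human MMP-2 activated beforehand with APMA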
Thrombin FP – counter-screen for RPN11 inhibitors: inhibition of bovine thrombin | shares compounds with Rpn11 inh | 13% of 1,900 active | bovine thrombin cleavage of Ub4-pepOG, fluorescence polarization | inhibition, % at 20 µM | AID 602333;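 active means mean inhibition at least 40% at 20 µM, or signal 3 deviations below plate average, so some actives read negative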;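 further: plate controls were thrombin with DMSO for no effect and buffer wells lacking thrombin for full effect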
Active calls of the source: *; nt = not tested or not shown; + = active, no number. An excerpt weighted towards active compounds, which were near 1.9% of everything screened. Unless noted, no stated cut-off is given here; in the data, active means inhibition above about 40%; inactive means the rest.

SMILES	ABHD5-PLIN5 inh	NadD inh	XiGFP reactiv	Rin1-Abl PPI inh	Rpn11 inh	Rpn11 confirm	MMP-2 inh	Thrombin FP
Brc1cccc(-c2nc3ccc(Br)cn3c2Cc2ccccc2)c1	-10.4	12.0	0.3	-23.1	44.0*	21.0	-24.0	-0.7
CS(=O)(=O)N1CCN(c2ccc([N+](=O)[O-])c(NCc3ccc(Cl)cc3)c2)CC1	-2.2	-2.6	0.0	-1.2	44.7*	20.4	-33.7	8.9
O=C(/C=C/c1ccccc1Br)c1ccc2c(c1)OCO2	-0.4	-7.5	-0.1	1.2	6.2	nt	nt	nt
COC(=O)c1c(SCC(=O)NC2CCCCC2)[nH]c2ccccc2c1=O	-3.4	-3.9	0.0	1.4	90.7*	9.0	-35.2	6.2
O=C(O)c1ccc(COc2ccccc2[N+](=O)[O-])o1	-3.3	-5.9	0.0	-1.0	-11.9	nt	nt	nt
COc1ccc(/C=N/NC(=O)CCN2CCN(c3ccccc3)CC2)c(OC)c1OC	0.2	-1.3	nt	0.3	-1.1	nt	nt	nt
C[C@@H](NC(=O)C[C@H]1C=C[C@@H](NC(=O)Cc2ccccn2)[C@@H](CO)O1)c1ccccc1	nt	nt	0.0	nt	nt	nt	nt	nt
CCOCc1nnc(NC(=O)c2cc(OC)c(OC)c(OC)c2)s1	6.2	0.8	0.0	0.0	-1.7	nt	nt	nt
CCc1nnc(NC(=O)c2ccc(S(=O)(=O)N3CCc4ccccc4C3)cc2)s1	-4.8	-4.7	1.2	0.5	10.4	nt	nt	nt
Cc1nnc2sc(-c3ccc(NC(=O)c4ccc(-c5ccc(Cl)cc5Cl)o4)cc3)nn12	-2.2	29.8	nt	-1.5	+	18.5	-41.1	43.9*
CN1CCc2c(sc3c2C(=O)NC(c2cn(Cc4ccccc4)c4ccccc24)N3)C1 (stereo not drawn)	5.8	5.2	nt	-9.6	56.8*	58.9*	7.6	40.9*
NC1=NC[C@H](Cc2ccc(O)cc2)N1CCc1cc(C(F)(F)F)cc(C(F)(F)F)c1	7.3	-6.3	-0.1	6.2	12.4	nt	nt	nt
CCN1/C(=C/c2ccc3cc(C)ccc3[n+]2CC)Sc2cc(C)c(C)cc21	12.5	25.8	162.1*	-4.5	88.6*	74.6*	-62.8	145.8*
COc1ccc(NC(=O)c2cccc3c(-c4cccnc4)coc23)cc1	0.2	0.7	0.1	-0.8	63.1*	41.9*	-125.5	3.6
CCN1[C@@H]2c3ccc(/C=C/c4ccccc4)c(=O)n3C[C@H]1[C@H](CO)[C@H]2C(=O)N1CCOCC1	nt	nt	0.0	nt	nt	nt	nt	nt
CCOC(=O)C1=C(C)N=c2s/c(=C\c3ccc(OCC(=O)O)cc3)c(=O)n2C1c1ccc(Cl)cc1 (stereo not drawn)	-5.6	16.3	0.0	0.5	46.4*	91.1*	-10.9	19.8
CN(C)CCCNc1nc2cc(-c3ccsc3)sc2c(=O)n1C	0.9	0.5	0.0	-7.8	1.0	nt	nt	nt
Clc1ccc(OCc2nn3c(-c4ccco4)nnc3s2)c(Cl)c1	-6.5	8.0	nt	2.8	90.4*	27.4	5.7	6.8
COc1ccc(S(=O)(=O)Nc2ccc3c(c2)C(=O)N([C@H](C)CO)C[C@@H](C)[C@@H](CN(C)S(C)(=O)=O)OCCCC[C@@H](C)O3)cc1	nt	nt	-0.1	nt	nt	nt	nt	nt
CCOc1cc(/C=C2\SC(=S)N(NS(=O)(=O)c3ccc(C)cc3)C2=O)ccc1O	0.3	-2.2	0.2	-1.1	85.0*	69.2*	17.7	56.7*
COc1cc(/C=C2\SC(=S)N(NS(=O)(=O)c3ccc(C)cc3)C2=O)ccc1O	7.1	-1.1	-0.1	1.6	99.1*	82.8*	25.6	90.1*
Cc1ccc(/C=C/C(=O)c2ccccc2O)cc1	20.6	-2.2	0.1	-1.1	-4.9	nt	nt	nt
O=C(Nc1ccc(-c2nc3ccccc3s2)c(O)c1)C1=COCCO1	4.8	5.6	0.4	-0.8	47.8*	43.2*	38.5	-19.6
Cc1ccc(NC(=O)C2CCN(S(=O)(=O)c3ccc4c(c3)NC(=O)C(C)S4)CC2)cc1Cl (stereo not drawn)	8.2	20.1	0.0	4.2	41.6*	44.5*	0.7	34.9
O=[N+]([O-])c1ccc(NN=C(Oc2ccccc2)c2ccc([N+](=O)[O-])cc2)cc1	-2.6	10.4	0.0	-1.6	42.1*	8.9	-42.7	-14.3
